≈ marks a conversion by molar mass, not a printed value.
Key:
Nocardia brasiliensis [1] = test: Antibacterial activity against Nocardia brasiliensis isolated from actinomycetoma patient by broth dilution method; format: functional
Summary of the method: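 CLSI M24-A broth microdilution on 30 N. brasiliensis isolates from human actinomycetoma, including HUJEG-1, identified biochemically and by 16S rRNA gene fragment sequencing. Ground colonies were suspended to 0.5 McFarland in cation-adjusted Mueller-Hinton broth, giving 1 × 10^4 to 5 × 10^4 CFU per well, and added to serial drug dilutions. Incubation was 3 days at 35°C. MIC is the lowest concentration giving total growth inhibition; MIC50/MIC90 are reported.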

Mus musculus = test: Plasma concentration in mouse at 3.3 mg/kg, po; format: ADME, organism-based; design: dose 3.3 mg/kg, route oral; settings: in vivo
[2] = Tmax in mouse plasma at 3.3 mg/kg, po; format: ADME, organism-based; design: dose 3.3 mg/kg, route oral
Nocardia brasiliensis [3] = test: Antibacterial activity against Nocardia brasiliensis isolated from actinomycetoma patient by broth dilution method in presence of clavulanic acid; format: functional
Summary of the method: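 Same CLSI M24-A broth microdilution: 30 human actinomycetoma N. brasiliensis isolates, cation-adjusted Mueller-Hinton broth, inoculum 1 × 10^4 to 5 × 10^4 CFU per well, 3 days at 35°C. Clavulanic acid at 0.25 μg/ml was added with each carbapenem dilution. Drug-free growth well; E. coli ATCC 25922 and S. aureus ATCC 29213 as external controls. MIC is total growth inhibition.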

MIC50 (Nocardia brasiliensis [1]) | MIC90 (Nocardia brasiliensis [1]) | Cp (Mus musculus) | Tmax [2] | MIC50 (Nocardia brasiliensis [3]) | MIC90 (Nocardia brasiliensis [3]) | SMILES
0.125 µg/mL (≈ 0.289 µM) | 0.5 µg/mL (≈ 1.16 µM) |  |  |  |  | COc1c(N2CC[C@@H](C(C)(C)N)C2)c(F)cc2c(=O)c3c(=O)[nH]sc3n(C3CC3)c12
2 µg/mL (≈ 5.24 µM) | 4 µg/mL (≈ 10.5 µM) | 230 ng/mL | 1 h |  |  | Clc1ccc(COC(Cn2ccnc2)c2ccc(Cl)cc2Cl)cc1 (centres undefined) [ECONAZOLE]
64 µg/mL (≈ 214 µM) | > 64 µg/mL |  |  | 64 µg/mL | > 64 µg/mL | C[C@@H](O)[C@H]1C(=O)N2C(C(=O)O)=C(SCCNC=N)C[C@H]12 [IMIPENEM ANHYDROUS]
2 µg/mL (≈ 5.22 µM) | 8 µg/mL (≈ 20.9 µM) |  |  | 2 µg/mL | 8 µg/mL | C[C@@H](O)[C@H]1C(=O)N2C(C(=O)O)=C(S[C@@H]3CN[C@H](C(=O)N(C)C)C3)[C@H](C)[C@H]12 [MEROPENEM]

Source: ChEMBL document CHEMBL1255484, “In vitro activity of ACH-702, a new isothiazoloquinolone, against Nocardia brasiliensis compared with econazole and the carbapenems imipenem and meropenem alone or in combination with clavulanic acid” (Antimicrob Agents Chemother, 2010)
